ChEMBL document CHEMBL4011621, “A Novel Series of Highly Potent Small Molecule Inhibitors of Rhinovirus Replication” (J Med Chem, 2017)
Activity calls are given as the source filed them. No cut-off for these calls is given here.

How the values were obtained:
rhinovirus B14 [1] = assay: Antiviral activity against Human rhinovirus B14 infected in human H1HeLa cells assessed as protection against virus induced cytopathic effect after 3 days by MTT assay; format: functional, cell-based; settings: Rhinovirus B, H1-HeLa, 72 h
rhinovirus B14 [2] = assay: Antiviral activity against Human rhinovirus B14 harboring VP1 A150V/E276K double mutant infected in human HeLa Rh cells assessed as protection against virus induced cytopathic effect after 3 days by MTT assay; format: functional, cell-based
rhinovirus B14 [3] = assay: Antiviral activity against Human rhinovirus B14 harboring VP1 C199Y mutant infected in human HeLa Rh cells assessed as protection against virus induced cytopathic effect after 3 days by MTT assay; format: functional, cell-based
[4] = Cytotoxicity against human HeLa Rh cells assessed as decrease in cell viability after 3 days by MTT assay; format: cell-based
rhinovirus A21 = assay: Antiviral activity against Human rhinovirus A21 infected in human H1HeLa cells assessed as protection against virus induced cytopathic effect after 3 days by MTT assay; format: functional, cell-based; settings: Rhinovirus A, H1-HeLa, 72 h
Summary of the method: (§1)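 CPE-reduction assay in H1HeLa cells plated 2 d before. Equal volumes of virus and compound were added and held at 33 °C for 3 d under CO2. Supernatant was removed, then MTT was added for 1 h at 37 °C. Formazan was dissolved and read at 540 nm against a 690 nm reference. Survival was scaled between uninfected untreated wells (100%) and virus-only wells (0%); mean ± SD, three experiments.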

[5] = Cytotoxicity against human H1HeLa cells assessed as decrease in cell viability after 3 days by MTT assay; format: cell-based, H1-HeLa
[6] = Antiviral activity against Human rhinovirus A71 infected in human H1HeLa cells assessed as protection against virus induced cytopathic effect after 3 days by MTT assay; format: functional, cell-based; settings: Rhinovirus A, H1-HeLa, 72 h; summary of the method: as §1
[7] = Selectivity index, ratio of CC50 for human H1HeLa cells to EC50 for Human rhinovirus B14 infected in human H1HeLa cells; format: toxicity, cell-based; settings: read-out: Ratio CC50/EC50
Summary of the method: (§2)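 H1HeLa cells plated 2 d ahead; virus plus compound (equal volumes) incubated 33 °C, 3 d, CO2. MTT 1 h at 37 °C, A540/A690. Survival scaled between uninfected untreated (100%) and virus-only (0%) wells to give EC50. CC50 = 50% cell death by MTT in H1HeLa. SI = CC50/EC50; at least three independent experiments.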

[8] = Selectivity index, ratio of CC50 for human H1HeLa cells to EC50 for Human rhinovirus A21 infected in human H1HeLa cells; format: toxicity, cell-based; settings: read-out: Ratio CC50/EC50; summary of the method: as §2
[9] = Selectivity index, ratio of CC50 for human H1HeLa cells to EC50 for Human rhinovirus A71 infected in human H1HeLa cells; format: toxicity, cell-based; settings: read-out: Ratio CC50/EC50; summary of the method: as §2
Poliovirus 3 = assay: Antiviral activity against Human poliovirus 3 infected in human HeLa cells assessed as protection against virus induced cytopathic effect after 2 days by MTT assay; format: functional, cell-based; settings: Enterovirus C, 48 h
Summary of the method: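 HeLa cells; MTT-based CPE reduction. Virus and compound added in equal volumes, incubated 37 °C for 2 d in CO2. Supernatant removed, MTT 1 h at 37 °C, formazan dissolved, absorbance 540 nm (690 nm reference). Uninfected untreated wells = 100% survival, virus-only = 0%. EC50 = 50% inhibition; means ± SD, three experiments.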

[10] = Cytotoxicity aganist human HeLa cells assessed as decrease in cell viability after 2 days by MTT assay; format: cell-based
[11] = Selectivity index, ratio of CC50 for human HeLa cells to EC50 for human poliovirus 3 infected in human HeLa cells; format: toxicity, cell-based; settings: read-out: Ratio CC50/EC50
Summary of the method: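 SI = CC50/EC50 in HeLa cells. CC50 = 50% cell death by MTT. EC50 = 50% inhibition of PV3 CPE by MTT after 2 d at 37 °C, survival scaled to uninfected (100%) and virus-only (0%) wells. At least three independent experiments.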

rhinovirus A16 [12] = assay: Antiviral activity against Human rhinovirus A16 infected in human H1HeLa cells assessed as protection against virus induced cytopathic effect after 3 days by MTT assay; format: functional, cell-based; settings: Rhinovirus A, H1-HeLa, 72 h; summary of the method: as §1
rhinovirus B14 [13] = assay: Antiviral activity against Human rhinovirus B14 infected in H1HeLa cells assessed as decrease in viral dsRNA at 6 times EC50 treated every 1 hr for 6 hrs after infection by DAPI staining based immunofluorescence assay; format: functional, cell-based
Summary of the method: (§3)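 Cells were infected with hRV type 14 or type 16 at MOI 1. Compound was given 1 h before infection, at infection (0 h), or at later hourly time points. At 9 h post-infection, cells were fixed in ice-cold methanol–acetone 3:1 and stained with anti-dsRNA antibody (J2), an Alexa Fluor 488 anti-mouse secondary and DAPI, then imaged. Infected-cell count over total nuclei was expressed as % of untreated virus control; mean ± SD, three experiments.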

rhinovirus B14 [14] = assay: Antiviral activity against Human rhinovirus B14 infected in H1HeLa cells assessed as decrease in viral dsRNA at 6 times EC50 treated every 1 hr for 9 hrs after infection by DAPI staining based immunofluorescence assay; format: functional, cell-based; summary of the method: as §3
rhinovirus B14 [15] = assay: Antiviral activity against Human rhinovirus B14 infected in H1HeLa cells assessed as decrease in viral dsRNA at 6 times EC50 treated 1 hr prior to infection by DAPI staining based immunofluorescence assay; format: functional, cell-based; summary of the method: as §3
rhinovirus B14 [16] = assay: Antiviral activity against Human rhinovirus B14 infected in H1HeLa cells assessed as decrease in viral dsRNA at 6 times EC50 treated simultaneously with infection by DAPI staining based immunofluorescence assay; format: functional, cell-based; summary of the method: as §3
rhinovirus A16 [17] = assay: Antiviral activity against Human rhinovirus A16 infected in H1HeLa cells assessed as decrease in viral dsRNA at 6 times EC50 treated 1 hr prior to infection by DAPI staining based immunofluorescence assay; format: functional, cell-based; summary of the method: as §3
rhinovirus A16 [18] = assay: Antiviral activity against Human rhinovirus A16 infected in H1HeLa cells assessed as decrease in viral dsRNA at 6 times EC50 treated simultaneously with infection by DAPI staining based immunofluorescence assay; format: functional, cell-based; summary of the method: as §3
rhinovirus A16 [19] = assay: Antiviral activity against Human rhinovirus A16 infected in H1HeLa cells assessed as decrease in viral dsRNA at 6 times EC50 treated every 1 hr for 9 hrs after infection by DAPI staining based immunofluorescence assay; format: functional, cell-based; summary of the method: as §3

Row | SMILES | EC50 (rhinovirus B14 [1]) [nM] | EC50 (rhinovirus A21) [nM] | CC50 at 72 h [5] [nM] | EC50 [6] [nM] | selectivity ratio [7] | selectivity ratio [8] | selectivity ratio [9] | EC50 (Poliovirus 3) [nM] | CC50 at 48 h [10] [nM] | selectivity ratio [11] | further results
1 | C#CC[C@@H](C(=O)N[C@H](/C=C/C(=O)OCC)C[C@@H]1CCNC1=O)n1cccc(NC(=O)c2cc(C)on2)c1=O [IMOCITRELVIR] | 45 |  |  |  |  |  |  |  |  |  | EC50 (rhinovirus B14 [2]): 49 nM; EC50 (rhinovirus B14 [3]): 56 nM; CC50 at 72 h [4]: > 3000 nM
2 | CNC(=O)c1cc(Oc2ccc3c(C)c(C(=O)OC(C)C)n(C)c3c2)ccn1 | 1900 | 130 | 11200 | 60 | 5.9 | 86 | 190 | 71 | 8500 | 120 | 
3 | CCOC(=O)c1sc2cc(Oc3ccnc(C(=O)NC)c3)ccc2c1C#N | 82500 | 20700 | > 100000 | 540 | > 1.2 | > 4.8 | > 190 | 55400 | > 100000 | > 1.8 | 
4 | CCOC(=O)/C=C/[C@H](C[C@@H]1CCNC1=O)NC(=O)[C@@H](CC(=O)[C@@H](NC(=O)c1cc(C)on1)C(C)C)Cc1ccc(F)cc1 [RUPINTRIVIR] |  |  |  |  |  |  |  |  |  |  | EC50 (rhinovirus A16 [12]): 30 nM; Activity (rhinovirus B14 [13]): Active
5 | CCCOC(=O)c1sc2cc(Oc3ccnc(C(=O)NC)c3)ccc2c1C | 2900 | 330 | 37400 | 64 | 13 | 110 | 580 | 710 | 57100 | 80 | 
6 | CCOC(=O)c1sc2cc(Oc3cccc(C(=O)NC)c3)ccc2c1C | 3400 | 85 | 5100 | 150 | 1.5 | 60 | 34 | 380 | 7700 | 20 | 
7 | CNC(=O)c1cc(Oc2ccc3cc(C(=O)OC(C)C)sc3c2)ccn1 | 1700 | 1500 | 45700 | 13 | 27 | 31 | 3500 | 6400 | 45000 | 7 | 
8 | CNC(=O)c1cc(Oc2ccc3c(C)c(C(=O)OC(C)C)sc3c2)ccn1 | 70 to 83 | 78 | 18100 | 15 | 220 | 230 | 1200 | 63 | 9600 | 150 | Activity (rhinovirus B14 [14]): inactive; EC50 (rhinovirus A16 [12]): 230 nM; Activity (rhinovirus B14 [15]): Active; Activity (rhinovirus B14 [16]): Active; Activity (rhinovirus A16 [17]): Active; Activity (rhinovirus A16 [18]): Active; Activity (rhinovirus A16 [19]): inactive; EC50 (rhinovirus B14 [2]): 264 nM; EC50 (rhinovirus B14 [3]): 2370 nM; CC50 at 72 h [4]: > 3000 nM
9 | CCOC(=O)c1ccc2ccc(Oc3ccnc(C(=O)NC)c3)cc2c1 | 2100 | 270 | 20800 | 48 | 9.9 | 77 | 430 | 9.5 | 13200 | 1400 | 
10 | CCOC(=O)c1sc2cc(Oc3ccnc(C(=O)NC)c3)ccc2c1C | 1700 | 290 | 50900 | 340 | 30 | 180 | 150 | 93 | > 100000 | > 1100 | 
11 | CNC(=O)c1cc(Oc2ccc3c(C)c(C(=O)OC)sc3c2)ccn1 | 2000 | 250 | 10800 | 1600 | 5.4 | 43 | 6.8 | 87 | 15700 | 180 | 
12 | Cc1cc(CCCOc2c(C)cc(-c3noc(C(F)(F)F)n3)cc2C)on1 [PLECONARIL] | 75 to 92 | 73 | 19700 | 9.4 | 210 | 270 | 2100 | 1400 | 25900 | 19 | Activity (rhinovirus B14 [14]): inactive; EC50 (rhinovirus A16 [12]): 350 nM; Activity (rhinovirus B14 [15]): Active; Activity (rhinovirus B14 [16]): Active; Activity (rhinovirus A16 [17]): Active; Activity (rhinovirus A16 [18]): Active; EC50 (rhinovirus B14 [2]): 1490 nM; EC50 (rhinovirus B14 [3]): 2310 nM; CC50 at 72 h [4]: > 10000 nM
13 | CNC(=O)c1cc(Oc2ccc3ccc(C(=O)OC(C)C)cc3c2)ccn1 | 1800 | 480 | 13800 | 19 | 7.7 | 29 | 730 | 10 | 8700 | 870 | 
14 | CCOC(=O)c1ccc2cc(Oc3ccnc(C(=O)NC)c3)ccc2c1 | 2100 | 91 | 35300 | 3.5 | 17 | 390 | 10000 | 410 | 34100 | 83 | 
15 | CNC(=O)c1cc(Oc2ccc3c(C)c(C(=O)OCC(C)C)sc3c2)ccn1 | 10100 | 1500 | 36600 | 380 | 3.6 | 24 | 96 | 2000 | 28200 | 14 | 
16 | CCOC(=O)c1cc2ccc(Oc3ccnc(C(=O)NC)c3)cc2s1 | 24600 to 58400 | 1200 to 1300 | > 100000 | 19 | > 1.7 | > 77 | > 5300 | 64300 | > 100000 | > 1.6 | 
17 | CNC(=O)c1cc(Oc2ccc3cc(C(=O)OC(C)C)n(C)c3c2)ccn1 | 820 | 64 | 10300 | 7.1 | 13 | 160 | 1500 | 9100 | 46100 | 5.1 | 
18 | CCOc1noc2cc(OCCC3CCN(c4ccc(C)nn4)CC3)ccc12 [VAPENDAVIR] |  |  |  |  |  |  |  |  |  |  | CC50 at 72 h [4]: 721000 nM
